# Screening data deposited in PubChem by several laboratories.
# STAT1 inh – inhibitors of IFN-gamma induced STAT1 signaling; NIH 3T3 STAT1-luciferase reporter, luminescence; 200,000 compounds, 0.35% hits; inhibition, % at 5.5 µM; AID 920;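 active = inhibition above a set limit, the mean inhibition across all tested compounds plus 3 SD, cut at about 34% in these data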;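 note: 0% = IFN-gamma with DMSO and 100% = IFN-gamma with 300 µM nifuroxazide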
# PERK inhibitor – inhibitors of human PERK kinase; inhibition, % at 5.6 µM; 220,000 compounds, 0.17% hits; CHO PERK-DD fusion, SEAP luminescence translation reporter; AID 1416;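 active = inhibition above the mean inhibition of all tested compounds plus 3 SD, set separately per screening campaign, cut at about 2.9% in these data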;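 note: PERK kinase domain activated by AP20187 dimerizer at 100 nM; 0% = DMSO with dimerizer and 100% = rapamycin at 8.4 µM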
# Target sequence (Q9NZJ5 whole entry, looked up, the tested form may be a part): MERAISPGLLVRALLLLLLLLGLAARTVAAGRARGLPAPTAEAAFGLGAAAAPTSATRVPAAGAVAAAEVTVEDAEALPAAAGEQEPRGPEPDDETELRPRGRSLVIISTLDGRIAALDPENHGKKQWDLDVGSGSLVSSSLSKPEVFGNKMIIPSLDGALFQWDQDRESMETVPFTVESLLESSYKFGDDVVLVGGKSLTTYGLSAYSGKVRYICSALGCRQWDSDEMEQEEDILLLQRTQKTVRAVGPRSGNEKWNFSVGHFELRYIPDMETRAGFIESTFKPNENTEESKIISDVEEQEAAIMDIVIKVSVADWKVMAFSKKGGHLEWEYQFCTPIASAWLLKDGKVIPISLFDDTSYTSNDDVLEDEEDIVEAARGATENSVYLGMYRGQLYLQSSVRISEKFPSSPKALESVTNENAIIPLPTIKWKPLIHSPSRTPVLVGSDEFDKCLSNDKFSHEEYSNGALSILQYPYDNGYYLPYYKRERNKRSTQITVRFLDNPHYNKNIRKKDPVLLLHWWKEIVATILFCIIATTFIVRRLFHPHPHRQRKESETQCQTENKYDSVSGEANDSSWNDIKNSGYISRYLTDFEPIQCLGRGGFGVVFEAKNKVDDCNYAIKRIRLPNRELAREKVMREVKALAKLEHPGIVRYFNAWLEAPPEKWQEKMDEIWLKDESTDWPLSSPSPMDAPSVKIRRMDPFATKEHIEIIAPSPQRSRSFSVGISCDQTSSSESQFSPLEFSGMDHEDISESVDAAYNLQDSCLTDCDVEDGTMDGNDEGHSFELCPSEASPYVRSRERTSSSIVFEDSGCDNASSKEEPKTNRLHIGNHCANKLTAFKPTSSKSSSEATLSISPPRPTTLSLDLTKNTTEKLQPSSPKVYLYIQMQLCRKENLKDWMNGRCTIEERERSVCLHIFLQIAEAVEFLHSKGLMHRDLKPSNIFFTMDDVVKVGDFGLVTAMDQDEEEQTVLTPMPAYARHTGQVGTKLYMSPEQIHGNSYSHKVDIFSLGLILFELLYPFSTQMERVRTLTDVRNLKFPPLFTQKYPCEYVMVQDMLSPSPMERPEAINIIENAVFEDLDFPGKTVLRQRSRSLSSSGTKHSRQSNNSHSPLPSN
# STAT3 act-1 – increases IL-6 driven STAT3 reporter signal; U3A cells, IL-6 STAT3-luciferase reporter, luminescence; 100% = signal with IL-6 EC80 alone; activation (% of control), % at 5.6 µM; 190,000 compounds, 0.91% hits; AID 871;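 active = activation above the screen-wide mean of compound activation plus 3 SD, cut at about 130% in these data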;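 note: 0% = background luminescence of wells with medium and substrate only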
#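 Material: STAT1-lacking human U3A cells, STAT3 luciferase reporter | Benchmarks: IL-6-only wells as 100% reference | Probe or stimulus: IL-6 (33 ng/mL) | Timing: Compound 1 h, then IL-6 6 h at 37 °C | Detection: Luminescence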
# Platelet DG rel – modulates dense granule release in human platelets; human platelet-rich plasma, SFLLRN dense granule ATP release, luminescence; inhibition, %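 (compounds screened at 7.5 µM in platelet-rich plasma)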; 300,000 compounds, 0.22% hits; AID 1663;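 active = mean replicate score, as percent of positive control, at or above 50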
# STAT3 blocker – STAT3 signaling inhibition | U3A cells, IL-6 STAT3-luciferase reporter, luminescence; host cell line lacks STAT1 | inhibition, % at 5.5 µM | 190,000 compounds, 0.89% hits;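 active = inhibition above the mean inhibition across all screened compounds plus 3 SD, cut at about 44% in these data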;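 note: 0% = DMSO only wells and 100% = 100 µM nifuroxazide control wells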
# STAT3 act-2 – confirmation of STAT3 signaling activators | shares compounds with STAT3 act-1 | U3A STAT3-luciferase reporter, IL-6 potentiation, luminescence; U3A cells lack STAT1; 100 means same as IL-6 alone | potentiation (% of control), % at 5.7 µM | 1,200 compounds, 64% hits | AID 1267;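 active = percent activation of the STAT3 luciferase reporter above a set limit taken from the earlier primary screen, cut at about 130% in these data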;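 note: 0% = background signal of medium plus substrate and 100% = median of IL-6 with DMSO wells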
# NFkB act STAT3ct – NF-kappaB activation in STAT3 activator counter-screen. shares compounds with STAT3 act-1. 1,200 compounds, 11% hits. activation (% of control), % at 5.7 µM. human cells, NF-kappaB reporter activation; in the data active = activation above about 120%;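 note: reporter induced by TNF-alpha stimulation; 100% = median of stimulated DMSO wells and 0% = no signal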
# STAT1 act STAT3c – activates STAT1, counter-screen to STAT3 activators | shares compounds with STAT3 act-1 | NIH 3T3 STAT1-luciferase reporter, IFN-gamma, luminescence | activation (% of control), % at 5.7 µM | 1,200 compounds, 13% hits;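 active = activation above the solvent-only control well mean plus 3 SD, set per screening run, cut at about 120% in these data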;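 note: 100% = IFN-gamma with DMSO median signal so 100% means no change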
# An asterisk follows results filed as active; / = no result shown. Most compounds without a hit are left out; they make up all but 1.4% or so of the library.
SMILES,STAT1 inh,PERK inhibitor,STAT3 act-1,Platelet DG rel,STAT3 blocker,STAT3 act-2,NFkB act STAT3ct,STAT1 act STAT3c
Cc1cccc(NC(=O)C2=C(O)c3ccccc3N(C)S2(=O)=O)c1,1.0,-0.7,155.0*,4.0,-60.4,95.0,108.8,99.0
Cc1nn(C)c(C)c1NC(=O)CSc1nc(-c2ccccc2Cl)nc2c1cnn2-c1ccccc1,-10.8,0.1,107.3,-0.9,-4.3,/,/,/
CCCCc1ccc(NC(=O)CSc2nnc(CNC(=O)c3ccco3)o2)cc1,/,/,/,-11.9,/,/,/,/
Cn1c2ccccc2c2ncn(CCCN3CCOCC3)c(=O)c21,5.2,-1.3,139.8*,-2.1,-42.0,153.6*,112.2,108.0
COc1ccc(OCC(=O)Nc2cc(-c3nn(C)c(=O)c4ccccc34)ccc2N2CCOCC2)cc1,/,-0.5,/,5.2,/,/,/,/
CC(C)CN=C(NS(=O)(=O)c1ccccc1)C(Cl)(Cl)Cl,22.8,1.1,95.8,-8.0,5.9,/,/,/
CCN(CC)S(=O)(=O)c1cc(C(=O)Nc2cccnc2)ccc1Cl,-5.3,-1.0,102.5,-6.0,3.1,/,/,/
Cn1c(O)c(N=Nc2nc(-c3ccccc3)cs2)c2ccccc21,9.6,0.7,146.8*,-1.0,-55.4,158.7*,106.0,95.9
COc1cccc(-c2nc(N3CC(C)CC(C)C3)c3ccccc3n2)c1O (stereo not drawn),3.9,0.7,138.5*,-16.1,-36.9,131.2,106.2,97.7
Cc1[nH]c2ccccc2c1/C=N/Nc1ccc(F)cc1F,-14.1,-0.6,154.8*,/,-58.6,142.0*,107.9,121.1*
Cc1cc(Br)ccc1-n1[nH]c(C)c(C=Nc2cccc3nsnc23)c1=O,-9.7,0.2,137.5*,9.9,-45.2,133.3*,100.9,98.8
CC(=O)Nc1ccc(S(=O)(=O)Nc2nc3ccccc3nc2N2CCc3ccccc3C2)cc1,-13.7,-0.3,137.1*,4.8,-48.1,139.8*,105.7,119.2
COc1cc(C2SCC(=O)N2c2nnc(C34CC5CC(CC(C5)C3)C4)s2)cc(OC)c1OC (stereo not drawn),0.5,0.0,165.1*,5.5,-58.1,141.7*,108.0,110.7
Cc1c(C(=O)Nc2ccccc2[N+](=O)[O-])csc1-c1ccccc1,-73.1,-0.8,105.1,2.2,-11.5,/,/,/
O=C(Cn1c(=O)oc2ccccc21)Nc1ccccc1N1CCOCC1,6.9,-0.3,100.7,5.9,4.0,/,/,/
CC(C)=NNC(=O)C1=NNC(=O)C1,/,0.7,/,-11.7,/,/,/,/
CCn1c(C)c(/C=N/Nc2nc3ccccc3s2)c2ccccc21,-19.4,-0.6,136.4*,1.6,-44.8,132.2,103.7,114.0
Cn1c2ccccc2c(=O)c2c(=O)n(C3CCCCCC3)c(C3CCCCC3)nc21,1.0,1.2,102.2,11.3,-4.1,/,/,/
Cn1c(O)c(N=Nc2ccc(F)cc2)c2ccccc21,0.0,0.0,152.3*,-2.0,-54.2,165.2*,104.0,97.9
O=[N+]([O-])c1ccccc1C1Nc2cccc3cccc(c23)N1,10.9,0.6,137.6*,0.1,-32.8,121.7,121.7*,99.0
O=C(Nc1nc2ccccc2n1CCN1CCCC1)c1ccc(Cl)cc1,-22.2,-1.2,149.8*,/,-55.1,143.4*,116.8,127.3*
Cc1nc(NC(=O)CC(C)C)sc1-c1csc(Nc2ccc(Cl)cc2)n1,6.0,-0.1,141.3*,2.8,-51.1,120.4,100.5,98.6
O=C1CC(Nc2ccc3ccccc3c2)C(=O)N1Cc1ccccc1 (stereo not drawn),-4.5,-1.2,137.6*,-0.5,-36.2,135.1*,103.5,103.1
Cc1ccc(C(=O)O/N=C\c2ccc(N3CCOCC3)c([N+](=O)[O-])c2)cc1,-5.2,0.4,107.6,11.7,-1.1,/,/,/
Cc1ccc(NC(=O)Cn2cc(C=O)c3ccccc32)cc1C,/,/,/,8.3,/,/,/,/
SMILES,STAT1 inh,PERK inhibitor,STAT3 act-1,Platelet DG rel,STAT3 blocker,STAT3 act-2,NFkB act STAT3ct,STAT1 act STAT3c
O=C(O)c1sccc1SCc1ccc(Cl)cc1Cl,-0.2,0.2,137.3*,-0.1,-39.2,116.1,103.4,90.7
Cn1nnnc1SCc1nc2ccccc2s1,-12.2,-1.2,139.2*,7.9,-43.3,139.4*,114.9,124.3*
O=C1C2C3c4ccccc4C(c4ccccc43)[C@@H]2C(=O)N1c1ccccn1 (stereo partly drawn),/,0.1,/,4.7,/,/,/,/
Cc1cc(Cl)c(S(=O)(=O)N2CCN(c3ccccn3)CC2)cc1OCC(N)=O,9.7,-0.2,93.4,19.1,12.8,/,/,/
CC(C)Cc1cc(C(=O)Nc2cc(C(F)(F)F)ccc2Cl)no1,2.6,0.6,143.3*,6.1,-41.5,124.5,96.8,95.5
Cc1cccc(C)c1NC(=O)CNC(=O)CCCc1c[nH]c2ccccc12,/,/,/,14.1,/,/,/,/
Cc1ccc(NC(=O)N2CCCc3ccccc32)cc1,-8.1,1.4,91.6,-5.4,13.1,/,/,/
CC(C)CN(C(=O)COC(=O)c1c2c(nc3ccccc13)CCC2)c1c(N)n(Cc2ccccc2)c(=O)[nH]c1=O,/,/,/,-3.2,/,/,/,/
Cc1ccccc1S(=O)(=O)Nc1nc2ccccc2nc1N1CCc2ccccc2C1,0.5,-0.4,136.4*,-3.4,-37.9,134.7*,118.8,113.7
O=C(Nc1nnc(S(=O)(=O)N2CCCCC2)s1)c1ccc(Cl)cc1,/,/,/,-3.6,/,/,/,/
NC(=O)C1CCN(c2nc(-c3ccccc3)nc3ccccc23)CC1,8.1,-0.3,100.4,-0.1,3.7,/,/,/
CCOc1ccc(S(=O)(=O)NC(Cc2cnc[nH]2)C(=O)O)cc1 (stereo not drawn),2.6,0.3,93.8,4.0,14.8,/,/,/
COc1ccc(/C=N/Nc2nc3ccccc3[nH]2)cc1OC,-2.4,-1.0,97.7,-4.5,0.2,/,/,/
CCCCOc1ccc(/C=C/C(=O)Nc2ccc([N+](=O)[O-])cc2C)cc1,14.2,1.1,91.4,6.0,9.4,/,/,/
CCOC(=O)C1=C(CN2CC(C)CC(C)C2)NC(=O)NC1c1ccc2c(c1)OCO2 (stereo not drawn),-3.6,0.1,99.2,4.1,4.5,/,/,/
O=C(CN(C(=O)c1csnn1)c1cccc2ccccc12)NCc1ccccc1,/,/,/,3.6,/,/,/,/
COc1ccccc1-c1cc(C(=O)N2CCOCC2)no1,/,/,/,1.5,/,/,/,/
COc1ccc(Nc2nc(C)cc(C)c2C#N)cc1,-0.1,-0.1,137.2*,-1.5,-44.0,149.9*,106.8,112.5
COc1ccc(-c2cn3ccc4ccccc4c3n2)cc1,-21.1,-1.1,127.4,2.2,-32.1,/,/,/
